Test results taken from ChEMBL document CHEMBL1136954, “Toward the back-up of boceprevir (SCH 503034): discovery of new extended P4-capped ketoamide inhibitors of hepatitis C virus NS3 serine protease with improved potency and pharmacokinetic profiles” (J Med Chem, 2009).

How the values were obtained:
[1] = Inhibition of HCV NS4A-tethered single chain NS3 serine protease by spectrophotometric assay; parameters: species or system Hepacivirus hominis
Outline: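 Continuous assay with NS4A-tethered single-chain NS3 serine protease; potency given as Ki*.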

Hepatitis C virus = test: Antiviral activity against Hepatitis C virus genotype 1 infected in human hepatocytes by replicon assay; assay type: functional, Hepacivirus hominis; settings: genotype 1, Hepatocyte
Outline: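 HCV genotype 1 replicon cell assay; EC90 reported, within 3-fold at 95% confidence for a single assay and within 2-fold for multiple assays.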

[2] = Cytotoxicity against human hepatocytes assessed as effect on GAPDH RNA level […]; assay type: cell-based, Hepatocyte
Outline: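 Counter-screen for cellular toxicity measuring GAPDH; CC50 reported.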

[3] = AUC (0 to 6 hrs) in rat at 10 mg/kg, po; assay type: ADME, organism-based; parameters: time < 6 hr, dose 10 mg/kg, route oral; settings: plasma
[4] = Drug level in rat liver at 10 mg/kg, po after 6 hrs; assay type: ADME, organism-based; parameters: dose 10 mg/kg, route oral; settings: read-out: Drug uptake
Outline: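 Rapid rat oral screen, 2 animals, PO vehicle 40% HPBCD; compound concentration measured in liver at 6 h, or at 8 h where footnoted; plasma AUC taken over 0-6 h.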

| Compound | Ki [1] [nM] | EC90 (Hepatitis C virus) [nM] | CC50 [2] [nM] | AUC(0-t) at 6 h [3] [µM·h] | concentration at 6 h [4] [nM] |
| --- | --- | --- | --- | --- | --- |
| CC(C)[C@H](NC(=O)N[C@H](C(=O)N1C[C@H]2[C@@H]([C@H]1C(=O)NC(CC1CC1)C(=O)C(N)=O)C2(C)C)C(C)(C)C)C(=O)OCc1ccccc1 (mixture of isomers) | 13 | 35 | > 5000 |  |  |
| CC(C)(C)[C@H](NC(=O)NC1(C(=O)OCc2ccccc2)CC1)C(=O)N1C[C@H]2[C@@H]([C@H]1C(=O)NC(CC1CC1)C(=O)C(N)=O)C2(C)C (mixture of isomers) | 170 | 1000 | > 5000 |  |  |
| CC(C)(C)[C@H](NC(=O)N[C@H](C(=O)OCc1ccccc1)C1CCCCC1)C(=O)N1C[C@H]2[C@@H]([C@H]1C(=O)NC(CC1CC1)C(=O)C(N)=O)C2(C)C (mixture of isomers) | 10 | 20 | > 5000 |  |  |
| CC(C)(C)[C@H](NC(=O)NC1(C(=O)NS(=O)(=O)c2ccccc2)CCCCC1)C(=O)N1C[C@H]2[C@@H]([C@H]1C(=O)NC(CC1CC1)C(=O)C(N)=O)C2(C)C (mixture of isomers) | 110 | 5000 | > 5000 |  |  |
| CC(C)[C@H](NC(=O)N[C@H](C(=O)N1C[C@H]2[C@@H]([C@H]1C(=O)NC(CC1CC1)C(=O)C(N)=O)C2(C)C)C(C)(C)C)C(=O)C1CC1 (mixture of isomers) | 7 | 100 | > 5000 | 0.12 |  |
| C#CCCC(NC(=O)[C@@H]1[C@@H]2[C@H](CN1C(=O)[C@@H](NC(=O)N[C@H](C(=O)C1CC1)C1CCCCC1)C(C)(C)C)C2(C)C)C(=O)C(=O)NC1CC1 (mixture of isomers) | 4 | 55 | > 5000 | 11 | 2900 |
| CC(C)(C)[C@H](NC(=O)N[C@H](C(=O)OCc1ccccc1)C1CCCC1)C(=O)N1C[C@H]2[C@@H]([C@H]1C(=O)NC(CC1CC1)C(=O)C(N)=O)C2(C)C (mixture of isomers) | 9 | 25 | > 5000 |  |  |
| CC(C)[C@H](NC(=O)N[C@H](C(=O)N1C[C@H]2[C@@H]([C@H]1C(=O)NC(CC1CC1)C(=O)C(N)=O)C2(C)C)C(C)(C)C)C(=O)c1nccs1 (mixture of isomers) | 9 | 90 | > 5000 | 0.15 |  |
| CC(C)[C@H](NC(=O)N[C@H](C(=O)N1C[C@H]2[C@@H]([C@H]1C(=O)NC(CC1CC1)C(=O)C(N)=O)C2(C)C)C(C)(C)C)C(=O)c1ccccn1 (mixture of isomers) | 8 | 200 | > 5000 | 0.42 |  |
| CC(C)[C@](C)(NC(=O)N[C@H](C(=O)N1C[C@H]2[C@@H]([C@H]1C(=O)NC(CC1CC1)C(=O)C(N)=O)C2(C)C)C(C)(C)C)C(=O)OCc1ccccc1 (mixture of isomers) | 44 | 500 | > 5000 |  |  |
| C#CCCC(NC(=O)[C@@H]1[C@@H]2[C@H](CN1C(=O)[C@@H](NC(=O)N[C@H](C(=O)C1CC1)C1CCCCC1)C(C)(C)C)C2(C)C)C(=O)C(=O)NCC=C (mixture of isomers) | 9 | 250 | > 5000 | 24 | 8500 |
| COC(=O)C1(NC(=O)N[C@H](C(=O)N2C[C@H]3[C@@H]([C@H]2C(=O)NC(CC2CC2)C(=O)C(N)=O)C3(C)C)C(C)(C)C)CCCCC1 (mixture of isomers) | 30 | 200 | > 5000 |  |  |
| C=CCNC(=O)C(=O)C(CCC)NC(=O)[C@@H]1[C@@H]2[C@H](CN1C(=O)[C@@H](NC(=O)N[C@H](C(=O)C1CC1)C1CCCCC1)C(C)(C)C)C2(C)C (mixture of isomers) | 10 | 500 | > 5000 | 55 |  |
| CC(C)(C)[C@H](NC(=O)NC1(C(=O)O)CCCCC1)C(=O)N1C[C@H]2[C@@H]([C@H]1C(=O)NC(CC1CC1)C(=O)C(N)=O)C2(C)C (mixture of isomers) | 9 | 5000 | > 5000 |  |  |
| CC(C)(C)[C@H](NC(=O)N[C@H](C(=O)c1ccccn1)C1CCCCC1)C(=O)N1C[C@H]2[C@@H]([C@H]1C(=O)NC(CC1CC1)C(=O)C(N)=O)C2(C)C (mixture of isomers) | 7 | 90 | > 5000 | 1.4 | 800 |
| CC(C)[C@H](NC(=O)N[C@H](C(=O)N1C[C@H]2[C@@H]([C@H]1C(=O)NC(CC1CC1)C(=O)C(N)=O)C2(C)C)C(C)(C)C)C(=O)NS(=O)(=O)c1ccccc1 (mixture of isomers) | 6 | 5000 | > 5000 |  |  |
| CC(C)(C)[C@H](NC(=O)NC1(C(=O)OCC2CC2)CCCCC1)C(=O)N1C[C@H]2[C@@H]([C@H]1C(=O)NC(CC1CC1)C(=O)C(N)=O)C2(C)C (mixture of isomers) | 39 | 60 | > 5000 |  |  |

| Compound | Ki [1] [nM] | EC90 (Hepatitis C virus) [nM] | CC50 [2] [nM] | AUC(0-t) at 6 h [3] [µM·h] | concentration at 6 h [4] [nM] |
| --- | --- | --- | --- | --- | --- |
| CC(C)(C)[C@H](NC(=O)NC1(C(=O)OCc2ccco2)CCCCC1)C(=O)N1C[C@H]2[C@@H]([C@H]1C(=O)NC(CC1CC1)C(=O)C(N)=O)C2(C)C (mixture of isomers) | 28 | 30 | > 5000 |  |  |
| C[C@@H](OC(=O)C1(NC(=O)N[C@H](C(=O)N2C[C@H]3[C@@H]([C@H]2C(=O)NC(CC2CC2)C(=O)C(N)=O)C3(C)C)C(C)(C)C)CCCCC1)c1ccccc1 (mixture of isomers) | 80 | 600 | > 5000 |  |  |
| CC(C)(C)[C@H](NC(=O)NC1(C(=O)OCc2ccsc2)CCCCC1)C(=O)N1C[C@H]2[C@@H]([C@H]1C(=O)NC(CC1CC1)C(=O)C(N)=O)C2(C)C (mixture of isomers) | 31 | 20 | > 5000 |  |  |
| CC(C)(C)[C@H](NC(=O)N[C@H](C(=O)N1C[C@H]2[C@@H]([C@H]1C(=O)NC(CC1CC1)C(=O)C(N)=O)C2(C)C)C(C)(C)C)C(=O)OCc1ccccc1 (mixture of isomers) | 67 | 50 | > 5000 |  |  |
| CC(C)(C)[C@H](NC(=O)NC1(C(=O)OCc2ccccc2)CCCC1)C(=O)N1C[C@H]2[C@@H]([C@H]1C(=O)NC(CC1CC1)C(=O)C(N)=O)C2(C)C (mixture of isomers) | 58 | 30 | > 5000 |  |  |
| CC(C)(C)[C@H](NC(=O)NC1(C(=O)OCc2ccoc2)CCCCC1)C(=O)N1C[C@H]2[C@@H]([C@H]1C(=O)NC(CC1CC1)C(=O)C(N)=O)C2(C)C (mixture of isomers) | 39 | 20 | > 5000 |  |  |
| CC(C)(C)[C@H](NC(=O)NC1(C(=O)c2ccccc2)CCCCC1)C(=O)N1C[C@H]2[C@@H]([C@H]1C(=O)NC(CC1CC1)C(=O)C(N)=O)C2(C)C (mixture of isomers) | 100 | 2000 | > 5000 |  |  |
| CC(C)(NC(=O)N[C@H](C(=O)N1C[C@H]2[C@@H]([C@H]1C(=O)NC(CC1CC1)C(=O)C(N)=O)C2(C)C)C(C)(C)C)C(=O)OCc1ccccc1 (mixture of isomers) | 210 | 1480 | > 5000 |  |  |
| C=CCNC(=O)C(=O)C(CCC)NC(=O)[C@@H]1[C@@H]2[C@H](CN1C(=O)[C@@H](NC(=O)N[C@H](C(=O)C1CC1)C(C)C)C(C)(C)C)C2(C)C (mixture of isomers) | 25 | 600 | > 5000 | 26 |  |
| CC(C)[C@H](NC(=O)N[C@H](C(=O)N1C[C@H]2[C@@H]([C@H]1C(=O)NC(CC1CC1)C(=O)C(N)=O)C2(C)C)C(C)(C)C)C(=O)O[C@H](C)c1ccccc1 (mixture of isomers) | 80 | 600 | > 5000 |  |  |
| CC(C)(C)[C@H](NC(=O)NC1(C(=O)NCc2ccccc2)CCCCC1)C(=O)N1C[C@H]2[C@@H]([C@H]1C(=O)NC(CC1CC1)C(=O)C(N)=O)C2(C)C (mixture of isomers) | 44 | 5000 | > 5000 |  |  |
| CC(C)(C)[C@H](NC(=O)NC1(COC(=O)c2ccccc2)CCCCC1)C(=O)N1C[C@H]2[C@@H]([C@H]1C(=O)NC(CC1CC1)C(=O)C(N)=O)C2(C)C (mixture of isomers) | 120 | 1000 | > 5000 |  |  |
| CC(C)(C)[C@H](NC(=O)N[C@H](C(=O)OCc1ccccc1)C1CC1)C(=O)N1C[C@H]2[C@@H]([C@H]1C(=O)NC(CC1CC1)C(=O)C(N)=O)C2(C)C (mixture of isomers) | 10 | 20 | > 5000 |  |  |
| C#CCCC(NC(=O)[C@@H]1[C@@H]2[C@H](CN1C(=O)[C@@H](NC(=O)N[C@H](C(=O)C1CC1)C(C)C)C(C)(C)C)C2(C)C)C(=O)C(=O)NC1CC1 (mixture of isomers) | 8 | 70 | > 5000 | 4.8 | 900 |
| CC(C)(C)[C@H](NC(=O)N[C@H](C(=O)C1CC1)C1CCCCC1)C(=O)N1C[C@H]2[C@@H]([C@H]1C(=O)NC(CC1CC1)C(=O)C(N)=O)C2(C)C (mixture of isomers) | 8 | 100 | > 5000 | 1.4 | 2700 |
| CC1(NC(=O)N[C@H](C(=O)N2C[C@H]3[C@@H]([C@H]2C(=O)NC(CC2CC2)C(=O)C(N)=O)C3(C)C)C(C)(C)C)CCCCC1 (mixture of isomers) | 9 | 200 | > 5000 |  |  |
